HSF1 inh – HSF1 inhibition | AID 2098 | NIH3T3-HGL HSE-luciferase, MG132-induced, luminescence 8 h; stronger effect = lower value | activity change, negative = inhibition, % at 7.5 µM (by protocol) | actives 0.77% (n = 300,000);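 active = more than half of replicate wells show activity change below -50%, luminescence cut by over half; inconclusive = some wells, but at most half, below -50%; inactive = no replicate well below -50%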;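 also: luciferase reports HSF-1 transcriptional activity via heat shock element; 0% = median of DMSO wells and -100% = zero luminescence signal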
HSP90 refold inh – inhibitors of HSP90 luciferase refolding in rabbit reticulocyte lysate. luciferase refolding luminescence, 3 h. inhibition, % at 5.6 µM. actives 0.91% (n = 290,000);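 active = inhibition above the screen-wide mean plus 3 SD, computed separately per campaign, cut at about 16% in these data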;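 also: 0% = DMSO wells and 100% = 60 µM geldanamycin wells; inhibitors lower the luminescence because luciferase stays unfolded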
HSF1 activator – increases HSF-1 driven luciferase reporter signal; actives 1.7% (n = 300,000); AID 504408; NIH3T3-HGL HSF-1 luciferase reporter, MG132, 8 h; 100% = twice DMSO control signal; activation, % at 9 µM;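 active = mean replicate activation of at least 50% with a set share of replicates each reaching 50%; inconclusive = only one of those two conditions met; inactive = mean below 50% and too few replicates reaching it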;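 also: 0% = median of the neutral control wells and 100% = twice that signal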
HCV NS3 hel inh – inhibitors of Hepatitis C virus NS3 helicase | actives 0.56% (n = 290,000) | inhibition, % at 10.9 µM | NS3 helicase DNA unwinding, Cy5 molecular beacon fluorescence | AID 1800;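 active = inhibition above the mean of all tested compounds plus 3 SD, set per campaign, cut at about 35% in these data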;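 also: 0% = DMSO wells and 100% = thioflavine S control wells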
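System: Hepatitis C virus NS3 helicase domain fragment enzyme | Reagent: Annealed dual-labelled DNA beacon duplex, ATP-started | Compound dosing: 10.9 µM single point, 0.8% DMSO | Incubation: 1 h reaction at 25 °C, ATP-initiated | Technique: Cy5 fluorescence | Evaluation: Percent inhibition from t60/t0 fluorescence ratio | Benchmarks: Low DMSO, high thioflavine S at 110 µM | Replication: Singlicate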
Lipid droplet – hepatic lipid droplet formation modulation; actives 0.4% (n = 240,000); AML12 mouse hepatocytes, oleate lipid droplets, BODIPY imaging; inhibition, % at 6.5 µM; AID 1656;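 active = lipid droplet intensity inhibited by at least 50%, with more than 500 cells counted; inconclusive = wells with under 300 cells, treated as cytotoxic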
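Assay system: AML12 hepatocytes (mouse) / Also added: 100 µM oleic acid challenge / Times: overnight treatment with compound plus oleate / Detection: high-content imaging of BODIPY-stained droplets and DAPI nuclei / Evaluation: % inhibition of lipid droplet signal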
HSP90 confirm – HSP90 inhibition, confirmation assay; shares compounds with HSP90 refold inh; rabbit reticulocyte lysate, luciferase refolding luminescence, 3 h; inhibition, % at 5.9 µM; actives 64% (n = 2,300); AID 1846; in the data active = inhibition above about 18%;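 also: 0% = vehicle wells and 100% = reference inhibitor wells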
luciferase ctr – counter-screen for HSP90 inhibitors: inhibitors of firefly luciferase; actives 48% (n = 2,300); shares compounds with HSP90 refold inh; purified native firefly luciferase, luminescence; inhibition, % at 5.9 µM;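 active = inhibition above the mean inhibition of all tested sample wells plus 3 SD, cut at about 10% in these data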;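 also: 0% = DMSO with luciferase and 100% = wells lacking luciferase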
Target sequence (P08659 whole entry, looked up): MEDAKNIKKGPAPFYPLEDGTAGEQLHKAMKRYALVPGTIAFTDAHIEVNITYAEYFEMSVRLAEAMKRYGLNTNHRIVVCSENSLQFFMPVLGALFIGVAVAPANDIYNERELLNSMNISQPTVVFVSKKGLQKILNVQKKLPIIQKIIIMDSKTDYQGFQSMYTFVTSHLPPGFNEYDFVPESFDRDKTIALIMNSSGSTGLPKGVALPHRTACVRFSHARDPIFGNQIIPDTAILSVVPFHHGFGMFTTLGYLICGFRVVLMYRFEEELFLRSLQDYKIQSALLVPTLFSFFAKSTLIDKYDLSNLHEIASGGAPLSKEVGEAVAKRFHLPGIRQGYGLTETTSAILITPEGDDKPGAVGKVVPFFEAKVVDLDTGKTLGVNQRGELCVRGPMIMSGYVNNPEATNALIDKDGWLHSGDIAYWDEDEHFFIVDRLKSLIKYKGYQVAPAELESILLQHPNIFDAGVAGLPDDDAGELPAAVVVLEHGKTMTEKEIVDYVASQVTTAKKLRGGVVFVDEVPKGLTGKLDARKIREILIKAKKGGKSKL
Numbers without * were called inactive; u = inconclusive; x = not tested or not shown. An excerpt weighted towards active compounds, which were near 3.8% of everything screened.

SMILES | HSF1 inh | HSP90 refold inh | HSF1 activator | HCV NS3 hel inh | Lipid droplet | HSP90 confirm | luciferase ctr
Cc1ccc(C)c(S(=O)(=O)NC(C)C(=O)NCc2ccccn2)c1 (centres undefined) | 1 | -3 | -6 | 12 | -6 | x | x
CS(=O)(=O)Nc1cccc(C2=NN(C(=O)c3ccccc3)C(c3cccs3)C2)c1 (centres undefined) | 8 | -1 | 16 | 3 | -9 | x | x
CS(=O)(=O)Cc1cccc(C(=O)NN(c2ccccc2)c2ccccc2)c1 | -2 | -1 | 11 | 5 | 25 | x | x
c1ccc(-c2noc(-c3ccncc3)n2)nc1 | 0 | 18* | 7 | 5 | x | 18* | -4
Cn1cc(/C=C/C(=O)c2ccccc2)c2ccccc21 | 23 | 20* | 62* | -10 | -6 | 36* | 45*
O=C(/C=C/c1cccc([N+](=O)[O-])c1)NC(=S)Nc1ccccc1C(=O)O | x | 3 | x | 18 | -7 | x | x
CCCn1nnc(NC(=O)c2ccc(OC)cc2)n1 | 8 | 4 | 33 | 3 | 5 | x | x
Cc1onc(-c2ccccc2Cl)c1-c1nc(-c2ccccn2)no1 | -3 | 1 | 0 | -9 | x | x | x
Cc1nc(NC(=O)c2ccccc2)sc1-c1csc(Nc2ccc(F)cc2)n1 | 15 | 44* | 24 | -18 | x | 31* | -20
Cc1ccc(C(=O)Nc2ccc3nccnc3c2)cc1 | -7 | 26* | 9 | 9 | x | 33* | 7
CC(=O)N(CCC(Cc1ccccc1)c1ccco1)Cc1ccco1 (centres undefined) | x | 22* | x | 21 | -10 | 4 | 2
O=C(NCc1cccs1)C1CCCCC1 | -1 | 26* | -8 | 3 | 2 | -3 | -7
O=C(Nc1cccc(Cl)c1)Nc1cccc(C(=O)O)c1 | -9 | 51* | -17 | -15 | -1 | 69* | 63*
Cc1ccc(C(=O)Nc2cc3c(cc2Cl)OCCCO3)cc1 | 13 | -1 | 29 | 8 | x | x | x
c1ccc(-c2nc(-c3nccc4ccccc34)oc2-c2ccccc2)cc1 | 5 | 23* | 31 | -4 | 2 | 28* | 35*
CCCOc1ccc(/C=N/NC(=O)c2ccc3c(c2)OCO3)c(OCCC)c1 | 0 | -1 | -7 | -2 | x | x | x
Cc1nc(-c2cccc(NC(=O)c3ccc(Br)o3)c2)cs1 | x | -8 | x | -1 | 8 | x | x
CCn1ncc(Br)c1C(=O)NC1CCCCCCC1 | 0 | -5 | 18 | -4 | 23 | x | x
Cc1cc(C)cc(NC(=O)COc2coc(CN3CCc4ccccc4C3)cc2=O)c1 | 4 | x | 10 | x | x | x | x
CC1CC(=O)Nc2ccc([N+](=O)[O-])cc2N1C (centres undefined) | -4 | -3 | 7 | 4 | 18 | x | x
Cc1ccc(Nc2nc(-c3sc(N)nc3C)cs2)cc1 | -7 | 39* | -6 | -10 | -7 | -2 | -18
CCOc1ccc(NC(=O)c2cc(F)c(F)cc2Cl)cc1OCC | -1 | 24* | -4 | -4 | 6 | 4 | -2
Oc1ccc(-c2cn3cc(C(F)(F)F)ccc3n2)cc1 | 37 | 17* | 48 | 2 | 12 | 49* | 40*
COc1ccc(NC(=O)c2cccc(-c3ccc(O)cc3)c2)cn1 | 15 | 0 | 42 | -16 | 8 | x | x
COc1ccc(C(=O)n2c(N)nc3ccccc32)cc1OC | 9 | 1 | 30 | -5 | -2 | x | x
SMILES | HSF1 inh | HSP90 refold inh | HSF1 activator | HCV NS3 hel inh | Lipid droplet | HSP90 confirm | luciferase ctr
COC(=O)c1nn(-c2ccc3c(c2)CCN3C(C)=O)cc1O | -58* | 85* | -61 | 1 | x | 88* | 74*
O=C(Nc1ccccn1)c1cc2ccccc2o1 | -19 | 69* | -21 | 4 | 0 | 80* | 78*
Cc1ccc(C(=O)/C=C2\NCC(C)NC2=O)cc1 (centres undefined) | 3 | 37* | 20 | 12 | x | 56* | 43*
O=C(CN1C(=O)c2cccc([N+](=O)[O-])c2C1=O)OCC(=O)N1CCCCC1 | -20 | x | -11 | x | x | x | x
Nc1c(C(=O)Nc2cccc(C(=O)O)c2)sc2nc3c(cc12)CCCC3 | -3 | 91* | -4 | 11 | -19 | 97* | 90*
CCN(CC)S(=O)(=O)c1ccc(C)c(NC(=O)COC(=O)CN2C(=O)NC(C)(C)C2=O)c1 | 2 | x | -1 | x | x | x | x
CCCN1Cc2cccc(C(=O)N3CCN(c4ccccc4)CC3)c2C1=O | 1 | 0 | -6 | -8 | -11 | x | x
O=C(O)c1cccc(Nc2ccnc(Nc3cccc(C(=O)O)c3)n2)c1 | -55* | 37* | -60 | 2 | x | 40* | 58*
COc1ccc(C(=O)Nc2ccc3ccccc3n2)c(OC)c1OC | -29 | 41* | -45 | 0 | -2 | 68* | 65*
O=C(NCc1ccco1)c1c2c(nc3ccccc13)CCC2 | -5 | 0 | -10 | 13 | x | x | x
NC(=S)Nc1cccc(F)c1 | -1 | 1 | -5 | -10 | 6 | x | x
COc1cc(SC)ccc1C(=O)Nc1nc2ccccc2[nH]1 | -92* | 99* | -93 | 3 | 23 | 97* | 92*
Cc1ccc2nc(-c3ccccc3)cn2c1 | -11 | 86* | -13 | 1 | x | 92* | 83*
Cc1c(/C(O)=C2\C(=O)C(=O)N(CCN(C)C)C2c2ccco2)cnn1-c1ccccc1 (centres undefined) | -46 | 52* | -50 | 10 | 22 | 21* | 10*
O=C1CC(NS(=O)(=O)c2cccs2)CN1c1cccc(F)c1 (centres undefined) | 1 | x | 8 | x | x | x | x
Cc1ccccc1-c1nnc(-c2ccccc2)o1 | 20 | 0 | 38 | -2 | 5 | x | x
O=C(COC(=O)c1cnccn1)c1ccc([N+](=O)[O-])cc1 | -2 | 38* | 5 | 2 | 6 | 1 | -23
O=C(Nc1ccc2c(c1)OCCO2)c1cc2ccccc2o1 | 15 | 24* | 61* | 2 | 7 | 39* | 26*
COc1cccc(C(=O)Nc2ccc3ccccc3c2)c1 | 11 | 18* | 18 | -5 | -12 | 46* | 37*
CCn1ccnc1CNC(=O)CC1C(=O)NCCN1Cc1ccc(OC)cc1OC (centres undefined) | -2 | 5 | -3 | 6 | -1 | x | x
O=C(CCNC(=O)N1CC(=O)Nc2ccccc21)Nc1ccc(Cl)cc1 | -6 | -4 | 2 | 2 | -16 | x | x
O=C(O)c1ccc(N/N=C2/CCCc3ccccc32)cc1 | 0 | 18* | 6 | 7 | -3 | 2 | -6
CN(C)c1cccc2c(/C=N/O)ccc(N(C)C)c12 | -7 | 52* | -12 | -8 | -5 | -3 | -6
O=C(NCc1cccnc1)c1cc2ccccc2oc1=O | -4 | 1 | 23 | 1 | -4 | x | x
